Measured values reported in ChEMBL document CHEMBL4304833, “Development of Kinase Inactive PD173955 Analogues for Reducing Production of Aβ Peptides” (ACS Med Chem Lett, 2019).
Active and inactive are the calls of the source. No cut-off for these calls is given here.

Columns and labels:
[1] = target: Beta-secretase 1 (Mus musculus) (UniProt P56818); assay: Inhibition of BACE1 in mouse N2a695 cells assessed as reduction in Abeta40 production transfected with human APP-C99 at 10 uM incubated for 5 hrs by ELISA; format: cell-based
Summary of the method: (§1)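 N2a cells transfected with human APP-FL or APP-C99 treated with compounds at 10 μM. Aβ40 and Aβ42 in supernatants measured by ELISA; controls were BACE inhibitor MK8931 0.5 μM and γ-secretase inhibitor DAPT 1 μM.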

[2] = target: Beta-secretase 1 (Mus musculus) (UniProt P56818); assay: Inhibition of BACE1 in mouse N2a695 cells assessed as reduction in Abeta42 production at 5 uM pretreated with BACE IV for 1 hr and measured after 5 hrs by ELISA; format: cell-based
Summary of the method: (§2)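 N2a695 cells preincubated 1 h with DMSO or 0.5 μM BACE IV, then given fresh medium containing 5 μM compound. Aβ40 and Aβ42 measured by human Aβ ELISA as percent of DMSO or BACE IV-pretreated DMSO control. Duplicate or triplicate wells; average of three independent experiments.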

[3] = Cytotoxicity against mouse N2a695 cells assessed as reduction in cell viability at 10 uM incubated for 5 hrs by MTT assay; format: cell-based
Summary of the method: (§3)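 Viability of N2a cells by MTT assay after 5 h and 24 h incubation with compound (10 μM; one comparator at 1 μM), scored as number of viable cells.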

[4] = target: Beta-secretase 1 (Mus musculus) (UniProt P56818); assay: Inhibition of BACE1 in mouse N2a695 cells transfected with human APP-C99 assessed as reduction in Abeta42 production at 10 uM incubated for 5 hrs by ELISA; format: cell-based; summary of the method: as §1
[5] = target: Beta-secretase 1 (Mus musculus) (UniProt P56818); assay: Inhibition of BACE1 in mouse N2a695 cells assessed as reduction in Abeta40 production at 5 uM pretreated with BACE IV for 1 hr and measured after 5 hrs by ELISA; format: cell-based; summary of the method: as §2
[6] = target: Beta-secretase 1 (Mus musculus) (UniProt P56818); assay: Inhibition of BACE1 in mouse N2a695 cells assessed as reduction in Abeta40 production at 20 uM incubated for 5 hrs by ELISA; format: cell-based
[7] = Cytotoxicity against mouse N2a695 cells assessed as reduction in cell viability at 10 uM incubated for 24 hrs by MTT assay; format: cell-based; summary of the method: as §3
Mus musculus = species: Mus musculus; assay: Inhibition of Abeta42 production in mouse N2a695 cells at 20 uM incubated for 5 hrs by ELISA; format: functional, cell-based
Summary of the method: (§4)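 N2a695 cells treated with compound (10 μM, or 20 μM for reference compound). Aβ42 in cell supernatant measured by human Aβ ELISA.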

[8] = target: Beta-secretase 1 (Mus musculus) (UniProt P56818); assay: Inhibition of BACE1 in mouse N2a695 cells assessed as reduction in Abeta40 production transfected with human APP-FL at 10 uM incubated for 5 hrs by ELISA; format: cell-based; summary of the method: as §1
[9] = target: Beta-secretase 1 (Mus musculus) (UniProt P56818); assay: Inhibition of BACE1 in mouse N2a695 cells transfected with human APP-FL assessed as reduction in Abeta42 production at 10 uM incubated for 5 hrs by ELISA; format: cell-based; summary of the method: as §1
[10] = target: Proto-oncogene tyrosine-protein kinase Src (Homo sapiens) (UniProt P12931); assay: Inhibition of Src (unknown origin) assessed as residual activity at 1 uM relative to control
Homo sapiens [11] = species: Homo sapiens; assay: Inhibition of Abl (unknown origin) assessed as residual activity at 1 uM relative to control
[12] = Cytotoxicity against mouse N2a695 cells assessed as reduction in cell viability at 1 uM incubated for 5 and 24 hrs by MTT assay; format: cell-based; summary of the method: as §3
[13] = target: Proto-oncogene tyrosine-protein kinase Src (Homo sapiens) (UniProt P12931); assay: Inhibition of Src (unknown origin) assessed as residual activity at 10 uM relative to control
Summary of the method: (§5)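 Abl and Src kinase activity measured by an outside service with compounds at 10 μM; activity reported relative to control.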

[14] = target: Beta-secretase 1 (Mus musculus) (UniProt P56818); assay: Inhibition of BACE1 in mouse N2a695 cells assessed as reduction in Abeta42 production at 10 uM incubated for 5 hrs by ELISA relative to control; format: cell-based; summary of the method: as §4
[15] = target: Beta-secretase 1 (Mus musculus) (UniProt P56818); assay: Inhibition of BACE1 in mouse N2a695 cells assessed as reduction in Abeta40 production at 10 uM incubated for 5 hrs by ELISA relative to control; format: cell-based
[16] = target: Beta-secretase 1 (Mus musculus) (UniProt P56818); assay: Inhibition of BACE1 in mouse N2a695 cells assessed as reduction in Abeta40 production at 10 uM incubated for 6 hrs by ELISA; format: cell-based
Homo sapiens [17] = species: Homo sapiens; assay: Inhibition of Abl (unknown origin) assessed as residual activity at 10 uM relative to control; summary of the method: as §5

Sequence of Proto-oncogene tyrosine-protein kinase Src (Homo sapiens) (P12931 2-536 limits assumed): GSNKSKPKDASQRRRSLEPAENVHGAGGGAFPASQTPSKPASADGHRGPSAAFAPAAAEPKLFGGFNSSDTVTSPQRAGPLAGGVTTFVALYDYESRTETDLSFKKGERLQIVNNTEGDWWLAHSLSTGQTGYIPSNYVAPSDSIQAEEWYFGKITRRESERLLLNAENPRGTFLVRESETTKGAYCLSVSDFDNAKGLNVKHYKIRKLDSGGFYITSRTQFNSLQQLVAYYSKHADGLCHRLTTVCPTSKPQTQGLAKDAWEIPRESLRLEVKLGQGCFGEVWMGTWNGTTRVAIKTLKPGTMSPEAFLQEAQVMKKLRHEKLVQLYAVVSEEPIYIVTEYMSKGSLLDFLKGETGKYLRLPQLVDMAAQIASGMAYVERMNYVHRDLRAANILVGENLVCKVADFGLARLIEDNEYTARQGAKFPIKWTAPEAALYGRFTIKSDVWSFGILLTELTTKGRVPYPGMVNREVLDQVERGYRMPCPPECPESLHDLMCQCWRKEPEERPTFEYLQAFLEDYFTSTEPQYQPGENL
Sequence of Beta-secretase 1 (Mus musculus) (P56818 whole entry): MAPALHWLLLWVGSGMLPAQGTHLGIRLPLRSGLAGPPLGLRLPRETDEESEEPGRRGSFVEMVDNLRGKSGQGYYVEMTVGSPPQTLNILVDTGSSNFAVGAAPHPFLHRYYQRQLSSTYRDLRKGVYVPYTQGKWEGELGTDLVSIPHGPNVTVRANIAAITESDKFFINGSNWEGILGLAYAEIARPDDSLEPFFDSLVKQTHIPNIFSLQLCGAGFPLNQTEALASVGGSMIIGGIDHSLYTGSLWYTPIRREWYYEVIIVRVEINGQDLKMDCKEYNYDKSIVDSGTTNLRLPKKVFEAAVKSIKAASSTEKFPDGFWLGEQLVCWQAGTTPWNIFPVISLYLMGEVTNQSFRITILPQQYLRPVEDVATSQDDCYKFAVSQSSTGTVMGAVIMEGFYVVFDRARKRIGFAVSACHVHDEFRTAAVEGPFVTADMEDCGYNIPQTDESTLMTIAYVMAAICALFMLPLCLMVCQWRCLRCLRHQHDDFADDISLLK

Compound	Activity [3]	Activity [7]	Activity [13] [%]	inhibition [14] [%]	inhibition [15] [%]	inhibition [16]	Activity (Homo sapiens [17]) [%]	further results
Cn1c(=O)c(-c2c(Cl)cccc2Cl)cc2cnc(N3CCNCC3)nc21	Non-Toxic	Non-Toxic	–	–	–	–	–	inhibition [1]: inactive; inhibition [2]: Active; inhibition [4]: Active; inhibition [5]: Active; inhibition [6]: Active; inhibition (Mus musculus): Active; inhibition [8]: Active; inhibition [9]: Active
CSc1cccc(Nc2ncc3cc(-c4c(Cl)cccc4Cl)c(=O)n(C)c3n2)c1	–	–	–	–	–	–	–	Activity [10]: 99.5%; Activity (Homo sapiens [11]): 99.7%; Activity [12]: Non-Toxic
CN1CCC(N2CCN(c3ncc4cc(-c5c(Cl)cccc5Cl)c(=O)n(C)c4n3)CC2)CC1	Non-Toxic	Non-Toxic	10.5	> 50	> 50	Active	20.8	–
Cn1c(=O)c(-c2c(Cl)cccc2Cl)cc2cnc(N3CCN(Cc4ccccc4)CC3)nc21	Non-Toxic	Toxic	–	–	–	Active	–	–
Cn1c(=O)c(-c2c(Cl)cc(NC(=O)OC(C)(C)C)cc2Cl)cc2cnc(N3CCN(c4ccncc4)CC3)nc21	Non-Toxic	Non-Toxic	8	> 50	> 50	Active	0	inhibition [1]: inactive; inhibition [2]: Active; inhibition [4]: Active; inhibition [5]: Active; inhibition [8]: Active; inhibition [9]: Active
CN1CCC(N2CCN(c3ncc4cc(-c5c(Cl)cc(NC(=O)C(C)(C)C)cc5Cl)c(=O)n(C)c4n3)CC2)CC1	Non-Toxic	Non-Toxic	8.9	> 50	> 50	Active	3.2	inhibition [1]: inactive; inhibition [2]: Active; inhibition [4]: Active; inhibition [5]: Active; inhibition [8]: Active; inhibition [9]: Active
Cc1ccc(NC(=O)c2ccc(CN3CCN(C)CC3)cc2)cc1Nc1nccc(-c2cccnc2)n1	–	–	–	–	–	Active	–	–
CN1CCC(N2CCN(c3ncc4cc(-c5c(Cl)cc(NC(=O)OC(C)(C)C)cc5Cl)c(=O)n(C)c4n3)CC2)CC1	Non-Toxic	Toxic	10.4	> 50	> 50	Active	8.5	–
CN1CCN(c2ncc3cc(-c4c(Cl)cc(NC(=O)C(C)(C)C)cc4Cl)c(=O)n(C)c3n2)CC1	Non-Toxic	Non-Toxic	–	–	–	Active	–	–
Cl.Cn1c(=O)c(-c2c(Cl)cccc2Cl)cc2cnc(N3CCN(C4CCNCC4)CC3)nc21	Non-Toxic	Non-Toxic	–	–	–	Active	–	–
CN1CCN(c2ncc3cc(-c4cc(Cl)cc(Cl)c4)c(=O)n(C)c3n2)CC1	Non-Toxic	Non-Toxic	–	–	–	Active	–	–
Cn1c(=O)c(-c2c(Cl)cccc2Cl)cc2cnc(N3CCC(N4CCCCC4)CC3)nc21	Non-Toxic	Non-Toxic	–	–	–	Active	–	–
